Assay [1] addresses T1, Histone-arginine methyltransferase CARM1 (Homo sapiens, UniProt Q86X55).
T1 sequence (Q86X55 whole entry): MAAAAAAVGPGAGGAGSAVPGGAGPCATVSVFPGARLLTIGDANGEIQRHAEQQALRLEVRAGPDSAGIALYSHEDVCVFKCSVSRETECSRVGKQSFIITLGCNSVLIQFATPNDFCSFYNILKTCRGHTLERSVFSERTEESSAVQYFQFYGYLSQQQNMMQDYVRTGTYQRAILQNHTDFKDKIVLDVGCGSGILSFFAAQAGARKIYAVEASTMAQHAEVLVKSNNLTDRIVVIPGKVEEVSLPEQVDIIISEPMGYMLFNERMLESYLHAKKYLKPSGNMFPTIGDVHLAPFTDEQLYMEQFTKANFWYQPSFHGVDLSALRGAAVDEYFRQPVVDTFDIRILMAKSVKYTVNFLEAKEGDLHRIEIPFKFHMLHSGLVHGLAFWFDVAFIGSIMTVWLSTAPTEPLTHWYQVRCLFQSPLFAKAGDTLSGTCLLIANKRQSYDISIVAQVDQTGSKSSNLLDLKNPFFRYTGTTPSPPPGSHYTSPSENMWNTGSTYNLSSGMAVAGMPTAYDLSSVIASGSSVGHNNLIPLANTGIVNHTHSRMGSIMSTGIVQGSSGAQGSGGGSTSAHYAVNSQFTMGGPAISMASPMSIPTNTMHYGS
In words: Inhibition of recombinant GST-tagged CARM1 (unknown origin) expressed in Escherichia coli using […] incubated for 120 mins in presence of [3H]-SAM cofactor by radioactive filter plate assay.

Assay [2] deals with Protein arginine N-methyltransferase 6 (Homo sapiens, UniProt Q96LA8). The assay is described as follows: Inhibition of PRMT6 (unknown origin) using biotin-labeled SMD1 as substrate incubated for 30 mins in presence of [3H]-SAM cofactor by scintillation proximity assay. A general note: SPA uses beads or plates that emit light when radiolabelled molecules are held near them.
Sequence of Protein arginine N-methyltransferase 6 (Q96LA8 whole entry): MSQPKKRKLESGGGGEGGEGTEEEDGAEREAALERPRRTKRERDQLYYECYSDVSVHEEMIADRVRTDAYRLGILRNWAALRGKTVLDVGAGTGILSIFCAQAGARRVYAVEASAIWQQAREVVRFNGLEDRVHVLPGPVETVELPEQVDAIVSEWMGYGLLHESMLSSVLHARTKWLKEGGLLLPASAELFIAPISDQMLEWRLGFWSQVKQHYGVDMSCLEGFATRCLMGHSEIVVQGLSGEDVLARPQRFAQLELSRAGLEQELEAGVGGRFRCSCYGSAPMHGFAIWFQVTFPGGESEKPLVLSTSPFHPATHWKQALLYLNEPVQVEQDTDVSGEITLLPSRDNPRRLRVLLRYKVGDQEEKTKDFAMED
The target in assay [3] is T2, Histone-lysine N-methyltransferase EHMT2 (Homo sapiens, UniProt Q96KQ7).
T2 sequence (Q96KQ7 whole entry): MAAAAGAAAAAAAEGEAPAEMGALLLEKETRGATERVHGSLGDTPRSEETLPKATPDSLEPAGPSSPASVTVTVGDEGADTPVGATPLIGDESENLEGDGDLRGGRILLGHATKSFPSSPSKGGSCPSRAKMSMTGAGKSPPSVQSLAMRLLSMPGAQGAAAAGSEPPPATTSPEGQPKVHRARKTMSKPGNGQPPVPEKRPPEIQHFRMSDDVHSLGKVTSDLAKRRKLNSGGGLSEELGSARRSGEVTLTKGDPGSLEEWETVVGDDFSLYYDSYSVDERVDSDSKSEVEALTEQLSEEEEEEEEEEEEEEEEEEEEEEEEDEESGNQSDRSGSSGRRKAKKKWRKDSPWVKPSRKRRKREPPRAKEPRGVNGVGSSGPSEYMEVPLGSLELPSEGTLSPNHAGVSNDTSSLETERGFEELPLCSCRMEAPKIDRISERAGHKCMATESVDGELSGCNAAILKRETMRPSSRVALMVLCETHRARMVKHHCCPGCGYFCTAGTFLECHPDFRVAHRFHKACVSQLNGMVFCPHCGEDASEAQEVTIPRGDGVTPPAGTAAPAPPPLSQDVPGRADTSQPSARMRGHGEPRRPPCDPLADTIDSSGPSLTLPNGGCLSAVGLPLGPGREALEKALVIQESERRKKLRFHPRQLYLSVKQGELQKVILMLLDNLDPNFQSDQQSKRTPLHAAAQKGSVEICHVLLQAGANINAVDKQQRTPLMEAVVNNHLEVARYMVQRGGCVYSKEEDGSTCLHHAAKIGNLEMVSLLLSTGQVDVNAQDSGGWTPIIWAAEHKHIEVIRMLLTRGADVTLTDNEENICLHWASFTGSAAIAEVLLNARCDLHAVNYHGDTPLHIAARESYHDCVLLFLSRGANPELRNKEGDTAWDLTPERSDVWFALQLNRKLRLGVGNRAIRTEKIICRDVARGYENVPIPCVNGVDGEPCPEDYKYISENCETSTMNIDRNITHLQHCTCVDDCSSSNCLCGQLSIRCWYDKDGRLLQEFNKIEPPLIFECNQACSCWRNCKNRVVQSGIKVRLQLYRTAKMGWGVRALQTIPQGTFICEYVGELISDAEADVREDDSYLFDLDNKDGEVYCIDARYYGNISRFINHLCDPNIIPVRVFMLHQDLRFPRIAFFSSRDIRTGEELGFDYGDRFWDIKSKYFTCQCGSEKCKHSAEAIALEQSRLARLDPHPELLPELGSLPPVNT
In words: Inhibition of recombinant His-tagged human G9a expressed in Escherichia coli BL21 (DE3) using biotin-labeled histone H3-20 peptide as substrate incubated for 30 mins in presence of [3H]-SAM cofactor by scintillation proximity assay. An outline of the steps: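 The inhibitor was serially diluted and added to the enzyme, [3H]-SAM and substrate mixture, and methylated substrate was quantified by scintillation proximity assay. Reactions were held at initial rate, with yield under 10% and substrate near Km. PRMT3, PRMT8 and G9a were His-tagged human proteins, and PRMT7 was GST-tagged, all expressed in E. coli and affinity-purified.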

For the next assay, the system named is MEG-01. The assay is described as follows: Antiproliferative activity against human MEG-01 cells assessed as inhibition of cell growth measured after 72 hrs by CellTiter-Glo assay. To be noted: MEG-01, 72 h. Format: functional, cell-based. A digest of the protocol: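 Cells were cultured with the test agent, serially diluted, for 72 h. The control received the same amount of DMSO. Cell viability was then measured, and IC50 values were taken from sensitivity curves.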

The target of assay [4] is Protein arginine N-methyltransferase 1 (Homo sapiens, UniProt Q99873). The assay is described as follows: Inhibition of PRMT1 in human MEG-01 cells assessed as reduction in RBM15 methylation level measured after 24 hrs by immunoblotting analysis. Format: cell-based. An outline of the steps:
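MEG01 cells were cultured for 24 h with the inhibitor (100 nM, 200 nM) or with DMSO control. Cell extracts were resolved by SDS-PAGE and immunoblotted with anti-methyl-RBM15 antibody and the pan-asymmetric methylation antibody α-Asym24. Equal loading was checked by Ponceau S staining.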

For orientation: IC50 means the concentration that gives 50% inhibition.

Sequence of Protein arginine N-methyltransferase 1 (Q99873 whole entry, looked up): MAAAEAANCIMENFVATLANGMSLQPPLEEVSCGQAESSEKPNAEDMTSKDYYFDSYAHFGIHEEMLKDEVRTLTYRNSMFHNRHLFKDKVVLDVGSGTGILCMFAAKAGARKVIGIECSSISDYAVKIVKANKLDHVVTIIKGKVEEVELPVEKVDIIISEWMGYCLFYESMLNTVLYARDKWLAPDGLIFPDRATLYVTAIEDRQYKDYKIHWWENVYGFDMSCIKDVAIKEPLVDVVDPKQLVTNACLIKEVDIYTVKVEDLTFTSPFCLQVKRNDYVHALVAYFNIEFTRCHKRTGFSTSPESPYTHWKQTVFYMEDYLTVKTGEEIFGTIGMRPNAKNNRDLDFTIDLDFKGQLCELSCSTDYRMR

As to `N=C(N)c1ccc(Nc2ccc(-c3cc4ccc(C(=N)N)cc4[nH]3)cc2)cc1`, the IC50 in assay [1] was found to be 27.6 µM; in assay [2], 2.8 µM; in assay [3] it was 3.7 µM; in the assay on MEG-01, 1.03 µM. The inhibition entry in assay [4] was “Dose-dependent effect”.

The values above are taken from ChEMBL document CHEMBL4680065, “Pharmacophore-based screening of diamidine small molecule inhibitors for protein arginine methyltransferases” (RSC Med Chem, 2021).
